Mdm2 MdmX PPI: disrupts the human Mdm2-MdmX interaction. actives 3% (n = 330,000). O15151+Q00987. SaOS-2 split-luciferase Mdm2/MdmX complementation, luminescence. inhibition, % at 8 µM. AID 485346;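 active = inhibition of at least 50% at 8 µM in the primary screen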
Calb FLC: C. albicans growth modulation with fluconazole; growth inhibition, % (test concentration not listed); AID 1979; C. albicans CaCi-2 (fluconazole-resistant clinical isolate) + fluconazole, Alamar Blue growth, 48 h; actives 0.57% (n = 300,000);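 active = growth inhibition above about 58% in most replicates, limit read from the data, passing the limit was not always enough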;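 also: all wells also contain fluconazole at 8 µg/ml as a sub-toxic cotreatment; 0% = median of DMSO wells and 100% = median of geldanamycin control wells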
Beta cell apopt: blocks beta cell apoptosis. INS-1E cytokine-induced death, ATP luminescence, 48 h; percent of positive-control rescue, neutral wells zero. protection from apoptosis, % (no concentration beside the values). actives 0.8% (n = 300,000). AID 435005;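 active = Every replicate reaches about 75%, or at least half do and their mean reaches it too, limit read from the data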;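 also: 0% = cytokine-treated negative control wells and 100% = positive control rescue; higher means more ATP so stronger rescue from cytokine killing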
CSC inhib: cancer stem cell inhibition; cancer stem cell-like cells viability, luminescence; inhibition, % at 7.5 µM; actives 1.1% (n = 300,000); AID 2717; in the data active = inhibition above about 75%; tested in HMLE shEcad cells
T cruzi repl: T. cruzi replication inhibition; T. cruzi beta-gal in NIH3T3, luminescence, 90 h; inhibition, % (test concentration not listed); actives 1.4% (n = 300,000);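 active = mean inhibition across valid replicates above about 55%, limit read from the data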;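 also: signal also drops with host cell toxicity which is not excluded here; 0% = plate median of DMSO wells and 100% = zero luminescence signal; higher percent means less beta-gal luminescence so fewer parasites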
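Read-out: Parasite load inhibition, % | Test system: Mouse NIH/3T3 fibroblasts infected with β-gal-expressing T. cruzi Tulahuen C4 | Amount: 5,000 cells/well | Medium: DMEM, 2% fetal bovine serum | Signal: GalScreen β-gal luminescence, detergent lysis, 60 min | Timing: 3 h attach, ≥90 h co-culture | Also added: Tulahuen C4 trypomastigotes, 5000/well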
SKKanGAS inh: blocks kanamycin growth of S. pyogenes SKKanGAS strain; BacTiter-Glo, 6 h; inhibition, % at 7.5 µM; actives 1.3% (n = 300,000); AID 1662;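 active = mean replicate score, as percent of positive control median, at least 50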;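 also: strain carries kanamycin resistance gene driven by streptokinase promoter and grows in 40 µg/ml kanamycin; loss of luminescence reflects streptokinase promoter inhibition or plain growth inhibition; 0% = median of DMSO wells and 100% = positive control at its reference dose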
Starred values were filed as active, the others as inactive. Shown are actives, neighbours in structure and some others; about 5.7% of the full set was active somewhere.

Results for Cc1ccc(-n2nc(C)c3c(C)c(CCC(=O)NCC4CCCO4)c(=O)n(C)c32)cc1 (configuration not stated) ?
Mdm2 MdmX PPI: 24; Calb FLC: 5; Beta cell apopt: 6; CSC inhib: 1; T cruzi repl: 63*; SKKanGAS inh: 6

Results for FC(F)(F)c1cnc(-c2cnc(-c3ccccn3)nc2)c(Cl)c1 ?
Mdm2 MdmX PPI: 3; Calb FLC: 31; Beta cell apopt: 7; CSC inhib: -3; T cruzi repl: -6; SKKanGAS inh: 56*

What do the screens show for `COc1cccc(/C=C/c2nc3c(cnn3-c3ccccc3)c(=O)[nH]2)c1`?
Mdm2 MdmX PPI: 41; Calb FLC: -4; Beta cell apopt: 3; CSC inhib: 18; T cruzi repl: 11; SKKanGAS inh: -13

How did COc1ccccc1C(=O)NCCC(=O)NC(C)c1ccc(-n2ccnc2)cc1 (configuration not stated) do in these assays?
Mdm2 MdmX PPI: 15; Calb FLC: 0; Beta cell apopt: -3; CSC inhib: 6; T cruzi repl: 0; SKKanGAS inh: -7

What do the screens show for `Cc1cc(N2C(=O)C(O)=C(C(=O)c3cc4ccccc4o3)C2c2cccc(Cl)c2)no1` (configuration not stated)?
Mdm2 MdmX PPI: 29; Calb FLC: inconclusive; Beta cell apopt: 2; CSC inhib: 14; T cruzi repl: -6; SKKanGAS inh: 83*

Results for Cc1ccccc1NC(=O)c1ccc([N+](=O)[O-])o1 ?
Mdm2 MdmX PPI: -1; Calb FLC: 19; Beta cell apopt: -4; CSC inhib: 24; T cruzi repl: 36; SKKanGAS inh: 8

How did CN(c1ccc(OCC(=O)Nc2nc(-c3ccccc3)cs2)cc1)S(=O)(=O)c1ccc(F)cc1 do in these assays?
Mdm2 MdmX PPI: 1; Calb FLC: 27; Beta cell apopt: -6; CSC inhib: 20; T cruzi repl: 55*; SKKanGAS inh: 7

Results for CCOC(=O)CSc1nc2cc(C(=O)NCc3ccco3)ccc2c(=O)n1C1CCCCC1 ?
Mdm2 MdmX PPI: -37; Calb FLC: -16; Beta cell apopt: -5; CSC inhib: -11; T cruzi repl: 2; SKKanGAS inh: -15

Results for Cc1cc2ccccc2n1CCNC(=O)C(C)Oc1ccccc1 (configuration not stated) ?
Mdm2 MdmX PPI: 24; Calb FLC: -3; Beta cell apopt: 4; CSC inhib: -3; T cruzi repl: 63*; SKKanGAS inh: 3

How did CC/C(C)=N/Oc1nc(C)cc(C)n1 do in these assays?
Mdm2 MdmX PPI: -1; Calb FLC: -9; Beta cell apopt: 2; CSC inhib: 4; T cruzi repl: -17; SKKanGAS inh: 0

How did CC(C)(C)CN1CCC(Oc2cccc(C(=O)NCCCOc3cccnc3)c2)CC1 do in these assays?
Mdm2 MdmX PPI: 27; Calb FLC: -9; Beta cell apopt: 105*; CSC inhib: -1; T cruzi repl: -18; SKKanGAS inh: 3

What do the screens show for `CC(C)N(C(=O)COC(=O)c1cccc(S(=O)(=O)N2CC3(C)CC2CC(C)(C)C3)c1)C(C)C` (configuration not stated)?
Mdm2 MdmX PPI: 31

What do the screens show for `CC1(C)Cc2c(C#N)c(SCCOc3ccccc3)nc(N3CCOCC3)c2CO1`?
Mdm2 MdmX PPI: -13; Calb FLC: 13; CSC inhib: 46; T cruzi repl: 69*; SKKanGAS inh: 14

What do the screens show for `O=C1CCSc2ccc(Cl)cc2N1Cc1ccc(Cl)cc1`?
Mdm2 MdmX PPI: 24; Calb FLC: 9; Beta cell apopt: 4; CSC inhib: 4; T cruzi repl: 0; SKKanGAS inh: 53*

Results for COc1cccc2sc(Nc3nc(-c4ccccn4)cs3)nc12 ?
Mdm2 MdmX PPI: 43; Calb FLC: -38; Beta cell apopt: 111*; T cruzi repl: 75*; SKKanGAS inh: 100*

Results for CC1CCN(CC(O)COCCOc2ccc(Br)cc2)CC1 (configuration not stated) ?
Mdm2 MdmX PPI: -7; Calb FLC: 1; Beta cell apopt: -8; CSC inhib: 45; T cruzi repl: 39; SKKanGAS inh: 10

What do the screens show for `NC(=O)CCC(NC(=O)c1ccc(Cl)cc1)C(=O)NCCc1ccc2c(c1)OCCO2` (configuration not stated)?
Mdm2 MdmX PPI: -2

Results for CN(c1ccccc1)S(=O)(=O)c1ccc2c(c1)oc(=O)n2C ?
Mdm2 MdmX PPI: 18; Calb FLC: 6; Beta cell apopt: -3; CSC inhib: 5; T cruzi repl: 1; SKKanGAS inh: -2

Results for Clc1ccc(-c2cc(-c3nnc4n3CCCCC4)c3ccccc3n2)cc1 ?
Mdm2 MdmX PPI: 1; Calb FLC: 19; Beta cell apopt: 100*; CSC inhib: 12; T cruzi repl: 9; SKKanGAS inh: 1

How did Cc1ccccc1CSCC(=O)NC(=O)NCc1ccco1 do in these assays?
Mdm2 MdmX PPI: 11; Calb FLC: -23; T cruzi repl: 2; SKKanGAS inh: 0

Results for CCCCN(CC)S(=O)(=O)c1ccc(C(=O)Nc2nnc(-c3ccccc3Cl)o2)cc1 ?
Mdm2 MdmX PPI: 8; Calb FLC: 54; Beta cell apopt: 14; CSC inhib: -9; T cruzi repl: -21; SKKanGAS inh: 99*

How did CN1/C(=C\C(=O)Nc2ccc(Br)cc2)C(C)(C)c2ccccc21 do in these assays?
Mdm2 MdmX PPI: 6; Calb FLC: 0; Beta cell apopt: -17; CSC inhib: 76*; T cruzi repl: 2; SKKanGAS inh: 71*

What do the screens show for `CC1CC(C)CN(S(=O)(=O)c2ccc(Cl)cc2)C1` (configuration not stated)?
Mdm2 MdmX PPI: 4; Calb FLC: 13; Beta cell apopt: -6; CSC inhib: -11; T cruzi repl: 10; SKKanGAS inh: 7

Results for CC(C)Nc1nc(NC(C)C)nc(SCCOC(=O)Nc2ccc(Cl)cc2Cl)n1 ?
Mdm2 MdmX PPI: 30; Calb FLC: -8; Beta cell apopt: 7; CSC inhib: 90*; T cruzi repl: 41; SKKanGAS inh: 34

What do the screens show for `O=C(N/N=C/c1ccc(Cl)cc1Cl)c1ccncc1`?
Mdm2 MdmX PPI: -3; Calb FLC: 1; Beta cell apopt: 2; CSC inhib: -18; T cruzi repl: -4; SKKanGAS inh: -1

Assay outcomes: PubChem, several laboratories
